Measured values from ChEMBL document CHEMBL4190304, “Peroxynitrite-Scavenging Glycosides from the Stem Bark of Catalpa ovata” (J Nat Prod, 2017).
pIC50: −log10 of the molar value.

experiment: Peroxynitrite scavenging activity assessed as inhibition of DHR 123 oxidation after 5 mins in presence of SIN-1 by fluorescence assay; type: functional
In short: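 ONOO− generated by decomposition of SIN-1 (10 μM) in buffer of 90 mM NaCl, 50 mM Na3PO4, 5 mM KCl, 100 μM DTPA, pH 7.4 (N2-purged, on ice), with DHR 123 working solution 5 μM. Fluorescence read (ex 480/em 530 nm) 5 min after treatment with and without SIN-1. Final minus background intensity gives % inhibition of oxidation; IC50, mean ± SD, three independent experiments. DL-penicillamine positive control.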

| SMILES | pIC50 |
| --- | --- |
| COc1cc(/C=C/C(=O)O[C@@H]2C[C@@](O)(CO)[C@H]3[C@H](O[C@@H]4O[C@H](CO)[C@@H](O)[C@H](O)[C@H]4O)OC=C[C@H]32)ccc1O | 5.70 |
| O=C(O[C@H]1[C@@H]2CCO[C@@H](O[C@@H]3O[C@H](CO)[C@@H](O)[C@H](O)[C@H]3O)[C@@H]2[C@@]2(CO)O[C@@H]12)c1ccc(O)cc1 | 4.23 |
| COc1cc(CCO[C@@H]2O[C@H](CO)[C@@H](O)[C@H](O[C@@H]3O[C@H](C)[C@@H](O)[C@H](O)[C@H]3O)[C@H]2O)ccc1O | 5.11 |
| COc1cc(/C=C/C(=O)O[C@H]2[C@@H]3CCO[C@@H](O[C@@H]4O[C@H](CO)[C@@H](O)[C@H](O)[C@H]4O)[C@@H]3[C@@]3(CO)O[C@@H]23)ccc1O | 5.66 |
| COc1cc(/C=C/C(=O)OC[C@H]2O[C@@H](OC[C@@H]3c4cc(/C=C/C=O)cc(OC)c4O[C@H]3c3ccc(O)c(OC)c3)[C@H](O)[C@@H](O)[C@@H]2O)ccc1O | 6.10 |
| O=C(OC[C@@]1(O)CO[C@@H](O[C@H]2[C@H](OCCc3ccc(O)cc3)O[C@H](CO)[C@@H](O)[C@@H]2O)[C@@H]1O)c1ccc(O)cc1 | 4.44 |
| COc1cc(C(=O)OC[C@@]2(O)CO[C@@H](O[C@H]3[C@H](OCCc4ccc(O)cc4)O[C@H](CO)[C@@H](O)[C@@H]3O)[C@@H]2O)ccc1O | 5.07 |
| COC/C=C/c1cc(OC)c2c(c1)[C@H](CO[C@@H]1O[C@H](COC(=O)/C=C/c3ccc(O)c(OC)c3)[C@@H](O)[C@H](O)[C@H]1O)[C@@H](c1ccc(O)c(OC)c1)O2 | 6.47 |
| COc1ccc(/C=C/C(=O)O[C@@H]2C[C@@](O)(CO)[C@H]3[C@H](O[C@@H]4O[C@H](CO)[C@@H](O)[C@H](O)[C@H]4O)OC=C[C@H]32)cc1O | 5.41 |
| O=C(/C=C/c1ccc(O)cc1)OC[C@@]1(O)CO[C@@H](O[C@H]2[C@H](OCCc3ccc(O)cc3)O[C@H](CO)[C@@H](O)[C@@H]2O)[C@@H]1O | 5.35 |
| OC[C@H]1O[C@@H](OCCc2ccc(O)cc2)[C@H](O[C@@H]2OC[C@](O)(CO)[C@H]2O)[C@@H](O)[C@@H]1O | 4.80 |
| C[C@]1(O)C[C@@H](OC(=O)c2ccc(O)cc2)[C@@H]2CCO[C@@H](O[C@@H]3O[C@H](CO)[C@@H](O)[C@H](O)[C@H]3O)[C@@H]21 | 5.08 |
| COc1cc(/C=C/C(=O)OC[C@]23O[C@H]2[C@@H](OC(=O)/C=C/c2ccc(O)c(OC)c2)[C@@H]2C=CO[C@@H](O[C@@H]4O[C@H](CO)[C@@H](O)[C@H](O)[C@H]4O)[C@@H]23)ccc1O | 6.06 |
| O=C(O[C@@H]1C[C@@](O)(CO)[C@H]2[C@H](O[C@@H]3O[C@H](CO)[C@@H](O)[C@H](O)[C@H]3O)OCC[C@H]21)c1ccc(O)cc1 | 4.40 |
| COc1cc(/C=C/C(=O)OC[C@H]2OC(OC[C@H]3[C@@H](Cc4ccc(O)c(OC)c4)CO[C@@H]3c3ccc(O)c(OC)c3)[C@H](O)[C@@H](O)[C@@H]2O)ccc1O (some centres undefined) | 6.09 |
| O=C(OC1C[C@@]2(O)COC3C[C@@H](O[C@@H]4O[C@H](CO)[C@@H](O)[C@H](O)[C@H]4O)[C@H]2[C@H]1C3)c1ccc(O)cc1 (some centres undefined) | 4.12 |
| COc1cc(C(=O)O[C@H]2[C@@H]3C=CO[C@@H](O[C@@H]4O[C@H](CO)[C@@H](O)[C@H](O)[C@H]4O)[C@@H]3[C@@]3(CO)O[C@@H]23)ccc1O [PICROSIDE II] | 5.22 |
| O=C(/C=C/c1ccc(O)cc1)O[C@H]1[C@@H]2C=CO[C@@H](O[C@@H]3O[C@H](CO)[C@@H](O)[C@H](O)[C@H]3O)[C@@H]2[C@@]2(CO)O[C@@H]12 [SPECIOSIDE] | 4.87 |

Second part, the compound after the results:

| pIC50 | SMILES |
| --- | --- |
| < 4.00 | COc1ccc(C(=O)O[C@H]2[C@@H]3C=CO[C@@H](O[C@@H]4O[C@H](CO)[C@@H](O)[C@H](O)[C@H]4O)[C@@H]3[C@@]3(CO)O[C@@H]23)cc1OC |
| 5.80 | COc1cc(/C=C/C(=O)O[C@H]2[C@@H]3C=CO[C@@H](O[C@@H]4O[C@H](CO)[C@@H](O)[C@H](O)[C@H]4O)[C@@H]3[C@@]3(CO)O[C@@H]23)ccc1O |
| 6.32 | COc1cc(/C=C/C(=O)OC[C@H]2O[C@@H](Oc3ccc(O)cc3OC)[C@H](O)[C@@H](O)[C@@H]2O)ccc1O |
| 6.77 | COc1cc(/C=C/C(=O)OC[C@H]2O[C@@H](Oc3ccc(CO)cc3OC)[C@H](O)[C@@H](O)[C@@H]2O)ccc1O |
| 4.11 | COc1ccc(/C=C/C(=O)O[C@H]2[C@@H]3C=CO[C@@H](O[C@@H]4O[C@H](CO)[C@@H](O)[C@H](O)[C@H]4O)[C@@H]3[C@@]3(CO)O[C@@H]23)cc1 |
| 5.96 | COc1cc(/C=C/C(=O)OC[C@H]2O[C@@H](O[C@@H]3OC=C[C@H]4[C@H](OC(=O)/C=C/c5ccc(O)c(OC)c5)[C@@H]5O[C@]5(CO)[C@@H]34)[C@H](O)[C@@H](O)[C@@H]2O)ccc1O |
| 4.44 | COc1ccc(C(=O)O[C@H]2[C@@H]3C=CO[C@@H](O[C@@H]4O[C@H](CO)[C@@H](O)[C@H](O)[C@H]4O)[C@@H]3[C@@]3(CO)O[C@@H]23)cc1 |
| 5.99 | COc1cc(/C=C/C(=O)OC[C@H]2O[C@@H](OCCC3(O)CCC(=O)CC3)[C@H](O)[C@@H](O)[C@@H]2O)ccc1O |
| 6.85 | COc1cc(/C=C/C(=O)OC[C@H]2O[C@@H](OCCc3ccc(O)cc3)[C@H](O)[C@@H](O)[C@@H]2O)ccc1O |
| 5.47 | CC(C)(S)C(N)C(=O)O (racemic) [DL-PENICILLAMINE] |
| < 4.00 | O=C(O[C@H]1[C@@H]2C=CO[C@@H](O[C@@H]3O[C@H](CO)[C@@H](O)[C@H](O)[C@H]3O)[C@@H]2[C@@]2(CO)O[C@@H]12)c1ccc(O)cc1 [CATALPOSIDE] |
